In ChEMBL document CHEMBL1157609, “Discovery of vaniprevir (MK-7009), a macrocyclic hepatitis C virus NS3/4a protease inhibitor” (J Med Chem, 2010):

Key:
[1] = tested on: Hepatitis C virus; assay: Antiviral activity against HCV Con1 infected in human HuH7 cells assessed as inhibition of viral replication after 24 hrs by replicon assay in presence of 50% normal human serum; format: functional, organism-based, Hepacivirus hominis; settings: Con1, Huh-7, 24 h
Method in brief: (§1)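 Huh-7 cells stably carrying a bicistronic replicon (1b con1 or 2a JFH) seeded at 20000 cells/well and held 24 h at 37 °C/5% CO2 in DMEM with 10% FBS or 50% NHS. Compound added in DMSO (1% final) for a further 24 h. Cells fixed and permeabilized. Replicon RNA quantified by in situ hybridization of a radiolabeled neomycin-resistance probe (50 °C, 18 h), followed by RNase A treatment.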

[2] = Drug level in Sprague-Dawley rat liver at 5 mg/kg, po after 4 hrs by LC/MS analysis; format: ADME, organism-based; design: dose 5 mg/kg, route oral; settings: read-out: Drug uptake
Method in brief: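 Rats given a single oral dose as a PEG400 solution (2.0 mL/kg). Liver collected at the terminal time point and homogenized in buffer. Drug extracted liquid-liquid and quantified by LC/MS against standards and QCs.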

[3] = Inhibition of HCV1b BK full length NS3/4A protease expressed in Escherichia coli after 1 hr by time-resolved fluorescence assay; design: species or system Hepatitis C virus (isolate BK)
Method in brief: (§2)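 Full-length NS3/4A (1b BK or 2a JFH) purified from E. coli. TRF peptide substrate added at 100 nM final. Reaction run 1 h at RT, then quenched with 500 mM MES pH 5.5. Read at ex 340/em 615 nm with 400 μs delay. Ki from a four-parameter fit.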

[4] = tested on: Hepatitis C virus; assay: Antiviral activity against HCV Con1 infected in human HuH7 cells assessed as inhibition of viral replication after 24 hrs by replicon assay in presence of 10% fetal bovine serum; format: functional, organism-based, Hepacivirus hominis; settings: Con1, Huh-7, 24 h; method in brief: as §1
[5] = tested on: Hepatitis C virus; assay: Antiviral activity against HCV JFH-1 infected in human HuH7 cells assessed as inhibition of viral replication after 24 hrs by replicon assay in presence of 10% fetal bovine serum; format: functional, organism-based, Hepacivirus hominis; settings: JFH-1, Huh-7, 24 h; method in brief: as §1
[6] = Inhibition of HCV JFH-1 full length NS3/4A protease expressed in Escherichia coli after 1 hr by time-resolved fluorescence assay; design: species or system Hepatitis C virus JFH-1; method in brief: as §2
[7] = Drug level in Sprague-Dawley rat liver at 5 mg/kg, po after 24 hrs by LC/MS analysis; format: ADME, organism-based; design: dose 5 mg/kg, route oral; settings: read-out: Drug uptake
Method in brief: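 Single oral dose given as a PEG400 solution (2.0 mL/kg). Liver was collected at the terminal time point, homogenized in buffer, and processed by liquid-liquid extraction. Drug was quantified by LC/MS against standards and QCs.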

[8] = AUC in Beagle dog at 5 mg/kg, po by LC/MS analysis; format: ADME, organism-based, Canis lupus familiaris; design: dose 5 mg/kg, route oral; settings: plasma
[9] = Drug level in Beagle dog liver at 5 mg/kg, po after 2 hrs by LC/MS analysis; format: ADME, organism-based, Canis lupus familiaris; design: dose 5 mg/kg, route oral; settings: read-out: Drug uptake
[10] = Drug level in Beagle dog liver at 5 mg/kg, po after 24 hrs by LC/MS analysis; format: ADME, organism-based, Canis lupus familiaris; design: dose 5 mg/kg, route oral; settings: read-out: Drug uptake
[11] = AUC in monkey at 5 mg/kg, po by LC/MS analysis; format: ADME, organism-based, Macaca mulatta; design: dose 5 mg/kg, route oral; settings: rhesus monkey, plasma
[12] = Drug level in monkey liver at 5 mg/kg, po after 2 hrs by LC/MS analysis; format: ADME, organism-based, Macaca mulatta; design: dose 5 mg/kg, route oral; settings: rhesus monkey, read-out: Drug uptake
[13] = AUC in chimpanzee at 10 mg/kg, po by LC/MS analysis; format: ADME, organism-based, Pan troglodytes; design: dose 10 mg/kg, route oral; settings: plasma
Method in brief: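 Two chimpanzees dosed orally by voluntary ingestion in a chocolate milk vehicle (0.67 mL/kg). Blood sampled at multiple times up to 24 h. Plasma analysed by liquid-liquid extraction and LC/MS against standards and QCs. Pharmacokinetic parameters calculated from the concentration data.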

Structure (SMILES): C=C[C@@H]1C[C@]1(NC(=O)[C@@H]1C[C@@H]2CN1C(=O)[C@H](C(C)C)NC(=O)OCCC/C=C/c1cccc3c1CN(C3)C(=O)O2)C(=O)NS(=O)(=O)C1CC1
- IC50 [1]: 28 nM
- concentration at 4 h [2]: 440 nM
- Ki [3]: 0.04 nM
- IC50 [4]: 12 nM

Structure (SMILES): CC[C@@H]1C[C@]1(NC(=O)[C@@H]1C[C@@H]2CN1C(=O)[C@H](C(C)(C)C)NC(=O)OCCCCCc1cccc3c1CN(C3)C(=O)O2)C(=O)NS(=O)(=O)C1CC1
- IC50 [1]: 35 nM
- concentration at 4 h [2]: 10700 nM
- IC50 [5]: 140 nM
- Ki [3]: 0.18 nM
- Ki [6]: 4 nM
- IC50 [4]: 10 nM

Structure (SMILES): C=C[C@@H]1C[C@]1(NC(=O)[C@@H]1C[C@@H]2CN1C(=O)[C@H](C1(C)CCCCC1)NC(=O)OCCC/C=C/c1cccc3c1CN(C3)C(=O)O2)C(=O)NS(=O)(=O)C1CC1
- IC50 [1]: 38 nM
- concentration at 4 h [2]: 1600 nM
- Ki [3]: 0.06 nM
- IC50 [4]: 4 nM

Structure (SMILES): C=C[C@@H]1C[C@]1(NC(=O)[C@@H]1C[C@@H]2CN1C(=O)[C@H](C(C)(C)C)NC(=O)OCCCCC/C=C/c1cccc3c1CN(C3)C(=O)O2)C(=O)NS(=O)(=O)C1CC1
- IC50 [1]: 23 nM
- concentration at 4 h [2]: 140 nM
- Ki [3]: < 0.02 nM
- IC50 [4]: 3 nM

Structure (SMILES): C=C[C@@H]1C[C@]1(NC(=O)[C@@H]1C[C@@H]2CN1C(=O)[C@H](C(C)(C)C)NC(=O)OCCC/C=C/c1cccc3c1CCN(C3)C(=O)O2)C(=O)NS(=O)(=O)C1CC1
- IC50 [1]: 2900 nM
- Ki [3]: 8.3 nM
- IC50 [4]: 730 nM

Structure (SMILES): C=C[C@@H]1C[C@]1(NC(=O)[C@@H]1C[C@@H]2CN1C(=O)[C@H](C(C)(C)C)NC(=O)OCC/C=C/c1cccc3c1CN(C3)C(=O)O2)C(=O)NS(=O)(=O)C1CC1
- IC50 [1]: 390 nM
- Ki [3]: 0.1 nM
- IC50 [4]: 16 nM

Structure (SMILES): C=C[C@@H]1C[C@]1(NC(=O)[C@@H]1C[C@@H]2CN1C(=O)[C@H](C(C)(C)C)NC(=O)OCCC/C=C/c1cccc(c1)CN(C)C(=O)O2)C(=O)NS(=O)(=O)C1CC1
- IC50 [1]: 42 nM
- concentration at 4 h [2]: 450 nM
- Ki [3]: 0.14 nM
- IC50 [4]: 28 nM

Structure (SMILES): C=C[C@@H]1C[C@]1(NC(=O)[C@@H]1C[C@@H]2CN1C(=O)[C@H](C(C)(C)C)NC(=O)OCCC/C=C/c1ccccc1CN(C)C(=O)O2)C(=O)NS(=O)(=O)C1CC1
- IC50 [1]: 610 nM
- Ki [3]: 1.6 nM
- IC50 [4]: 98 nM

Structure (SMILES): C=C[C@@H]1C[C@]1(NC(=O)[C@@H]1C[C@@H]2CN1C(=O)[C@H](C(C)(C)C)NC(=O)OCCC/C=C/c1cccc3c1CN(C3)C(=O)O2)C(=O)NS(=O)(=O)C1CC1
- IC50 [1]: 32 nM
- concentration at 4 h [2]: 910 nM
- IC50 [5]: 150 nM
- Ki [3]: 0.05 nM
- Ki [6]: 2.6 nM
- IC50 [4]: 7 nM

Structure (SMILES): C=C[C@@H]1C[C@]1(NC(=O)[C@@H]1C[C@@H]2CN1C(=O)[C@H](C(C)(C)C)NC(=O)OCCC/C=C/c1cccc3c1CN(CC3)C(=O)O2)C(=O)NS(=O)(=O)C1CC1
- IC50 [1]: 140 nM
- concentration at 4 h [2]: 3500 nM
- Ki [3]: 0.15 nM
- IC50 [4]: 26 nM

Structure (SMILES): C=C[C@@H]1C[C@]1(NC(=O)[C@@H]1C[C@@H]2CN1C(=O)[C@H](C1CCCCC1)NC(=O)OCCC/C=C/c1cccc3c1CN(C3)C(=O)O2)C(=O)NS(=O)(=O)C1CC1
- IC50 [1]: 24 nM
- concentration at 4 h [2]: 2800 nM
- Ki [3]: 0.02 nM
- IC50 [4]: 3 nM

Structure (SMILES): C=C[C@@H]1C[C@]1(NC(=O)[C@@H]1C[C@@H]2CN1C(=O)[C@H](CCCC)NC(=O)OCCC/C=C/c1cccc3c1CN(C3)C(=O)O2)C(=O)NS(=O)(=O)C1CC1
- IC50 [1]: 26 nM
- concentration at 4 h [2]: 460 nM
- Ki [3]: 0.05 nM
- IC50 [4]: 6 nM

Structure (SMILES): C=C[C@@H]1C[C@]1(NC(=O)[C@@H]1C[C@@H]2CN1C(=O)[C@H](C1CCCC1)NC(=O)OCCC/C=C/c1cccc3c1CN(C3)C(=O)O2)C(=O)NS(=O)(=O)C1CC1
- IC50 [1]: 23 nM
- Ki [3]: 0.04 nM
- IC50 [4]: 4 nM

Structure (SMILES): C=C[C@@H]1C[C@]1(NC(=O)[C@@H]1C[C@@H]2CN1C(=O)[C@H](C(C)(C)C)NC(=O)OCCCC/C=C/c1cccc3c1CN(C3)C(=O)O2)C(=O)NS(=O)(=O)C1CC1
- IC50 [1]: 19 nM
- concentration at 4 h [2]: 230 nM
- Ki [3]: 0.03 nM
- IC50 [4]: 5 nM

Structure (SMILES): C=C[C@@H]1C[C@]1(NC(=O)[C@@H]1C[C@@H]2CN1C(=O)[C@H](C(C)(C)C)NC(=O)OCCCCCc1cccc3c1CN(C3)C(=O)O2)C(=O)NS(=O)(=O)C1CC1
- IC50 [1]: 27 nM
- concentration at 4 h [2]: 520 nM
- IC50 [5]: 66 nM
- Ki [3]: 0.04 nM
- Ki [6]: 0.9 nM
- IC50 [4]: 7 nM

Structure (SMILES): CC[C@@H]1C[C@]1(NC(=O)[C@@H]1C[C@@H]2CN1C(=O)[C@H](C(C)(C)C)NC(=O)OCCC/C=C/c1cccc3c1CN(C3)C(=O)O2)C(=O)NS(=O)(=O)C1CC1
- IC50 [1]: 110 nM
- concentration at 4 h [2]: 3800 nM
- IC50 [5]: 720 nM
- Ki [3]: 0.45 nM
- Ki [6]: 19 nM
- IC50 [4]: 29 nM

Structure (SMILES): CC[C@@H]1C[C@]1(NC(=O)[C@@H]1C[C@@H]2CN1C(=O)[C@H](C(C)(C)C)NC(=O)OCC(C)(C)CCCCc1cccc3c1CN(C3)C(=O)O2)C(=O)NS(=O)(=O)C1CC1 [VANIPREVIR]
- IC50 [1]: 19 nM
- concentration at 4 h [2]: 9900 nM
- IC50 [5]: 9 nM
- concentration at 24 h [7]: 400 nM
- AUC [8]: 1.2 µM·h
- concentration at 2 h [9]: 34000 nM
- concentration at 24 h [10]: 500 nM
- AUC [11]: 0.05 µM·h
- concentration at 2 h [12]: 3000 nM
- AUC [13]: 5.2 µM·h
- Ki [3]: 0.05 nM
- Ki [6]: 0.9 nM
- IC50 [4]: 3 nM
